Assay [1] is filed under the species Cavia porcellus. Put plainly: Maximum increase in coronary flow in isolated guinea pig heart at a dose of 10 ug. The format is functional. Put shortly:
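Langendorff-perfused isolated guinea pig heart with oxygenated (95% O2/5% CO2) Krebs-Henseleit fluid at 34 ± 1 °C and 60 cm H2O perfusion pressure. Compound dissolved in propylene glycol at 100 µg/mL and infused at 0.1 mL/min. Coronary flow recorded by electromagnetic flow meter before and after infusion, expressed as percent gain. Mean ± SE of five experiments.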

For assay [2], the species on record is Cavia porcellus. The assay is described as follows: Effect on maximum increase in coronary flow in isolated guinea pig heart at a dose of 10 (ug/heart); Inactive. The format is functional.
The test system of assay [3] is Canis familiaris. The assay is described as follows: Compound was tested for max increase in blood flow through cicumflex branch of left coronary artery, 5 min after administration. The assay is classed as functional, Canis lupus familiaris. Put shortly: (§1)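 Anesthetized dogs (12-22 kg; pentobarbital sodium 35 mg/kg ip, supportive respiration) underwent left thoracotomy at the fourth intercostal space. Flow in the left coronary artery branch was recorded with an electromagnetic flow meter and expressed as percent increase. Compound in 0.5% CMC (10 mg/mL) was given intraduodenally at 10 mg/kg. Values are mean ± SE, six experiments.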

Assay [4] concerns Canis familiaris. The assay is described as follows: Change in the heart rate and hypotensive action was measured in dogs at 10 mg/kg dose, 30 min after id administration. The format is functional, Canis lupus familiaris. The following applies: route intraduodenal. In a few lines: (§2)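 Dogs of 12-22 kg were anesthetized with pentobarbital sodium (35 mg/kg ip), given supportive respiration, and opened by left thoracotomy at the fourth intercostal space. Compound was suspended in 0.5% CMC (10 mg/mL) and given intraduodenally via cannula at 10 mg/kg. Blood pressure was taken by carotid cannula and pressure transducer, and heart rate from the ECG. Values are mean ± SE, six experiments.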

The subject of assay [5] is Canis familiaris. Put plainly: Change in the mean blood pressure and hypotensive action was measured in dogs at 10 mg/kg dose, 60 min after id administration. The following applies: route intraduodenal. The format is functional, Canis lupus familiaris. In a few lines: as §2
Assay [6] has as its system Canis familiaris. The assay is described as follows: Change in the mean blood pressure and hypotensive action was measured in dogs at 10 mg/kg dose, 30 min after id administration. The format is functional, Canis lupus familiaris. The note with it: route intraduodenal. Put shortly:
as §2

The species entered for assay [7] is Cavia porcellus. Put plainly: pA2 was measured as Calcium antagonistic activity.
Assay [8] has as its system Canis familiaris. Put plainly: Compound was tested for max increase in blood flow through cicumflex branch of left coronary artery, 30 min after administration. The format is functional, Canis lupus familiaris. In a few lines: as §1
Assay [9] relates to Canis familiaris. The assay is described as follows: Change in the heart rate and hypotensive action was measured in dogs at 10 mg/kg dose, 120 min after id administration. The following applies: route intraduodenal. The format is functional, Canis lupus familiaris. Put shortly:
as §2

In assay [10] the test system is Canis familiaris. Put plainly: Change in the mean blood pressure and hypotensive action was measured in dogs at 10 mg/kg dose, 120 min after id administration. The format is functional, Canis lupus familiaris. The note with it: route intraduodenal. In a few lines:
as §2

Assay [11] concerns Canis familiaris. Put plainly: Change in the mean blood pressure and hypotensive action was measured in dogs at 10 mg/kg dose, 5 min after id administration. The format is functional, Canis lupus familiaris. The note with it: route intraduodenal. In a few lines:
as §2

Assay [12] has as its system Canis familiaris. The assay is described as follows: Compound was tested for max increase in blood flow through cicumflex branch of left coronary artery, 60 min after administration. The format is functional, Canis lupus familiaris. Put shortly:
as §1

In assay [13] the test system is Canis familiaris. The assay is described as follows: Compound was tested for max increase in blood flow through cicumflex branch of left coronary artery, 120 min after administration. The format is functional, Canis lupus familiaris. In a few lines: as §1
Assay [14] concerns Canis familiaris. Put plainly: Change in the heart rate and hypotensive action was measured in dogs at 10 mg/kg dose, 5 min after id administration. The assay is classed as functional, Canis lupus familiaris. The following applies: route intraduodenal. In a few lines:
as §2

Assay [15] deals with Canis familiaris. Put plainly: Change in the heart rate and hypotensive action was measured in dogs at 10 mg/kg dose, 60 min after id administration. The assay is classed as functional, Canis lupus familiaris. The note with it: route intraduodenal. Put shortly:
as §2

Assay [16] concerns Canis familiaris. Put plainly: Compound was tested for max increase in blood flow through circumflex branch of left coronary artery, 5 min after administration. The format is functional, Canis lupus familiaris. Put shortly:
as §1

The structures appear in SMILES notation. Active and inactive are the calls of the source. The rule behind the calls is not given here.

Usually Kb stands for the equilibrium dissociation constant of an antagonist, usually derived from a functional assay.

In the assay listed under Cavia porcellus [1], `CCOP(=O)(Cc1ccc(-c2nc3ccc(Cl)cc3s2)cc1)OCC` returned an Increase of 54.6%.
Same read-out and setting: the value for `CCOP(=O)(Cc1ccc(-c2nc3ccc(C)cc3s2)cc1)OCC` was 31.3%.
For the compound `O=P(O)(O)Cc1ccc(-c2nc3ccccc3s2)cc1`, the Increase entry in the assay filed under Cavia porcellus [2] was “inactive”.
`CCOP(=O)(Cc1ccc(-c2nc3cccc(OC(C)=O)c3s2)cc1)OCC` returned an Increase in the assay listed under Cavia porcellus [1] of 71.7%.
The compound `COc1ccc(Cc2nccc3cc(OC)c(OC)cc23)cc1OC.Cl` [PAPAVERINE HYDROCHLORIDE] showed an Increase in the assay listed under Cavia porcellus [1] of 55.8%.
Still for that read-out and setting: the value for `CCOP(=O)(Cc1ccc(-c2nc3ccc(N)cc3s2)cc1)OCC.Cl` was 50%; that for `CCOP(=O)(Cc1ccc(-c2nc3ccc(NC(C)=O)cc3s2)cc1)OCC` was 48.7%.
Still for that read-out and setting: the value for `CC(C)OP(=O)(Cc1ccc(-c2nc3ccccc3s2)cc1)OC(C)C` was 75.6%; that for `CCOP(=O)(Cc1ccc(-c2nc3cc(O)ccc3s2)cc1)OCC` was 49%; that for `CCOP(=O)(Cc1ccc(-c2nc3ccc(OC(C)=O)cc3s2)cc1)OCC` was 56.7%.
As to `COc1ccc([C@@H]2Sc3ccccc3N(CCN(C)C)C(=O)[C@@H]2OC(C)=O)cc1.Cl` [DILTIAZEM HYDROCHLORIDE], the Increase in the assay on Canis familiaris [3] is given as 6.5%; in the assay on Canis familiaris [8], 85.5%; in the assay listed under Cavia porcellus [1], 63.9%; in the assay with Canis familiaris [12] it was 89.4%; in the assay with Canis familiaris [13] it was 74.6%. Moreover, the Change with Canis familiaris [4] is listed as -19.7 beats min-1; in the assay on Canis familiaris [5] it was -13.8 mmHg; with Canis familiaris [6] it was -10.7 mmHg; with Canis familiaris [9], -27.2 beats min-1; with Canis familiaris [10], -14.5 mmHg; in the assay on Canis familiaris [11] it was -2.7 mmHg. The figures for the Change with Canis familiaris [14] and with Canis familiaris [15] were 3.2 beats min-1 and -29.2 beats min-1, respectively. In addition, in the assay filed under Cavia porcellus [7], the Kb was 417 nM.
In turn, `CCOP(=O)(Cc1ccc(-c2nc3cccc(O)c3s2)cc1)OCC` gave an Increase in the assay listed under Cavia porcellus [1] of 20.6%.
`COP(=O)(Cc1ccc(-c2nc3ccccc3s2)cc1)OC` returned an Increase in the assay listed under Cavia porcellus [1] of 34.8%.
The compound `CCCOP(=O)(Cc1ccc(-c2nc3ccccc3s2)cc1)OCCC` showed an Increase in the assay listed under Cavia porcellus [1] of 62.4%.
On to `CCOP(=O)(Cc1ccc(-c2nc3ccc([N+](=O)[O-])cc3s2)cc1)OCC`, for which, in the assay filed under Cavia porcellus [2], the Increase entry was “inactive”.
For `Cc1ccc(-c2nc3ccccc3s2)cc1`, the Increase entry in the assay filed under Cavia porcellus [2] was “inactive”.
In the assay listed under Cavia porcellus [1], `CCOP(=O)(Cc1ccc(-c2nc3ccc(O)cc3s2)cc1)OCC` came in with an Increase of 63.3%.
For `CCOP(=O)(Cc1ccc(-c2nc3ccc(OC)cc3s2)cc1)OCC`, in the assay filed under Cavia porcellus [1], the Increase is given as 20.1%.
As for `CCOP(=O)(Cc1ccc(-c2nc3ccccc3s2)cc1)OCC` [FOSTEDIL], the Increase in the assay on Canis familiaris [16] came out at 28.2%; with Canis familiaris [8], 65.2%; in the assay filed under Cavia porcellus [1], 79.9%; in the assay on Canis familiaris [12] it was 87.5%; in the assay with Canis familiaris [13], 91.8%. Also, the Change in the assay on Canis familiaris [4] was -18.3 beats min-1; in the assay on Canis familiaris [5], -12 mmHg; in the assay on Canis familiaris [6] it was -9.7 mmHg; in the assay with Canis familiaris [9] it was -18.7 beats min-1; in the assay on Canis familiaris [10], -13.3 mmHg; with Canis familiaris [11], -13.4 mmHg. In addition, the Change with Canis familiaris [14] is listed as -6.9 beats min-1; in the assay on Canis familiaris [15], -20.8 beats min-1. Also, the Kb in the assay filed under Cavia porcellus [7] is 120 nM.
Consider `CCOP(=O)(Cc1ccc(-c2nc3cc(OC(C)=O)ccc3s2)cc1)OCC`, for which the Increase in the assay listed under Cavia porcellus [1] is reported as 23.2%.
For `CCOC(=O)Cc1ccc(-c2nc3ccccc3s2)cc1`, the Increase entry in the assay listed under Cavia porcellus [2] was “inactive”.
In the assay listed under Cavia porcellus [1], `CCCCOP(=O)(Cc1ccc(-c2nc3ccccc3s2)cc1)OCCCC` returned an Increase of 37.3%.

Source of the values: ChEMBL document CHEMBL1123185, “Organic phosphorus compounds. 1. 4-(Benzothiazol-2-yl)benzylphosphonate as potent calcium antagonistic vasodilator” (J Med Chem, 1986).
